Data: ChEMBL document CHEMBL2331309, “2,3-Diarylpropenoic acids as selective non-steroidal inhibitors of type-5 17β-hydroxysteroid dehydrogenase (AKR1C3)” (Eur J Med Chem, 2013)
Numbering of substitutions follows the chain as printed. Calls of active or inactive are those of the source. The rule behind the calls is not given here.

Experiments:
[1] = biological target: T1, Aldo-keto reductase family 1 member C2 (Homo sapiens) (UniProt P52895); experiment: Inhibition of recombinant AKR1C2 (unknown origin) assessed as decrease in oxidation of 1-acenaphthenol substrate at 100 uM by spectrophotometric analysis
T1 sequence (whole entry): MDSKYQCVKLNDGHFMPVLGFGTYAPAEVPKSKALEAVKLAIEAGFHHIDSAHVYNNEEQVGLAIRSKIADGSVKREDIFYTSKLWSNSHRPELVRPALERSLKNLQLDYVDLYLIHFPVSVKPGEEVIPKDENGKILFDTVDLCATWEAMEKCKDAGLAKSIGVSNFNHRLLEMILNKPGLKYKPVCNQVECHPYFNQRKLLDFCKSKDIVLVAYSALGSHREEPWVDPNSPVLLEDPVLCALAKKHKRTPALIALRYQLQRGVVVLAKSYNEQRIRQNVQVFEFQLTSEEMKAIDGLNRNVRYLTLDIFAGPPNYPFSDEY
Procedure, shortened: (§1)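 Single-point screen at 100 μM compound. Recombinant enzyme oxidizes 1-acenaphthenol with 2.3 mM NAD⁺ in 100 mM phosphate buffer pH 9.0, 0.005% Triton X-114, 5% DMSO. AKR1C1: 30 μM substrate (Km), 0.3 μM enzyme. AKR1C2: 50 μM substrate (Km), 0.2 μM enzyme. NADH formation read at 340 nm from initial velocities. Result given as % inhibition.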

[2] = biological target: T2, Aldo-keto reductase family 1 member C1 (Homo sapiens) (UniProt Q04828); experiment: Inhibition of human recombinant AKR1C1 expressed in Escherichia coli assessed as decrease in oxidation of 1-acenaphthenol substrate at 100 uM by spectrophotometric analysis; procedure, shortened: as §1
T2 sequence (whole entry): T1 sequence (whole entry) with V38T, H47R, V54L, S87C, M151V, H170R, L172Q

[3] = biological target: T3, Aldo-keto reductase family 1 member C1 (Homo sapiens, UniProt Q04828); experiment: Inhibition of human recombinant AKR1C1 expressed in Escherichia coli assessed as decrease in oxidation of 1-acenaphthenol substrate by spectrophotometric analysis
T3 sequence (Q04828 whole entry): T1 sequence (whole entry) with V38T, H47R, V54L, S87C, M151V, H170R, L172Q
Procedure, shortened: (§2)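 IC50 measured for compounds giving over 50% inhibition at 100 μM. Assay uses 1-acenaphthenol oxidation with 2.3 mM NAD⁺ in pH 9.0 100 mM phosphate buffer with 0.005% Triton X-114 and 5% DMSO. AKR1C1 runs at 30 μM substrate and 0.3 μM enzyme; AKR1C2 at 50 μM substrate and 0.2 μM enzyme. Initial rates come from NADH at 340 nm. IC50 is read from log[inhibitor] versus % inhibition plots.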

[4] = biological target: T4, Aldo-keto reductase family 1 member C3 (Homo sapiens, UniProt P42330); experiment: Inhibition of recombinant AKR1C3 (unknown origin) assessed as decrease in oxidation of 1-acenaphthenol substrate by spectrophotometric analysis
T4 sequence (P42330 whole entry): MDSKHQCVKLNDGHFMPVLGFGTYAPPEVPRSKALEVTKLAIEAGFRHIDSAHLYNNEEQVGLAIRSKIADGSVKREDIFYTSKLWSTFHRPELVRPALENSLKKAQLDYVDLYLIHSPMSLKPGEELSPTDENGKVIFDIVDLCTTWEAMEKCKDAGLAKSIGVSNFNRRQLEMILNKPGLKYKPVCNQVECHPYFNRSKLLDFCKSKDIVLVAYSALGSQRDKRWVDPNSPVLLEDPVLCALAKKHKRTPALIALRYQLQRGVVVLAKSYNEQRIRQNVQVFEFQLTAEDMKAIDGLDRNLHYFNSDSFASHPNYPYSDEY

[5] = biological target: T5, Aldo-keto reductase family 1 member C2 (Homo sapiens, UniProt P52895); experiment: Inhibition of recombinant AKR1C2 (unknown origin) assessed as decrease in oxidation of 1-acenaphthenol substrate by spectrophotometric analysis; procedure, shortened: as §2
T5 sequence (P52895 whole entry): T1 sequence (whole entry)

| SMILES | inhibition [1] | inhibition [2] | IC50 [3] [µM] | IC50 [4] [µM] | IC50 [5] [µM] |
| --- | --- | --- | --- | --- | --- |
| CS(=O)(=O)c1ccc(/C=C(/C(=O)O)c2ccccc2)cc1 | 61.4% | 77.6% | 30.8 | 139 | 34.4 |
| COc1cc(/C(=C\c2cccc3ccccc23)C(=O)O)cc(OC)c1OC | 13.8% | 6.4% | – | – | – |
| COc1ccc(/C=C(/C(=O)O)c2cc(OC)c(OC)c(OC)c2)cc1OC | 0.6% | 6.1% | – | – | – |
| Cc1ccc(/C=C(/C(=O)O)c2ccc(S(C)(=O)=O)cc2)cc1 | 1.1% | inactive | – | 13.4 | – |
| COc1cc(/C=C(/C(=O)O)c2ccc(S(C)(=O)=O)cc2)cc(OC)c1OC | inactive | inactive | – | – | – |
| COc1ccc(/C=C(/C(=O)O)c2ccc(S(C)(=O)=O)cc2)cc1 | inactive | inactive | – | 36.9 | – |
| CS(=O)(=O)c1ccc(/C(=C\c2ccc(C(F)(F)F)cc2)C(=O)O)cc1 | 18.4% | 3.5% | – | 23.3 | – |
| CC(=O)NS(=O)(=O)c1ccc(/C=C(/C(=O)O)c2ccccc2)cc1 | 87.3% | 97.8% | 8.7 | – | 25.2 |
| CSc1ccc(/C=C(/C(=O)O)c2ccc(Cl)cc2)cc1 | 75.2% | 88.1% | 6.6 | 8.3 | 27.3 |
| CS(=O)(=O)c1ccc(/C(=C\c2ccccc2)C(=O)O)cc1 | 27.3% | 26.3% | – | 69.8 | – |
| COc1cc(/C(=C\c2cccc(F)c2)C(=O)O)cc(OC)c1OC | 55.9% | 7.8% | – | – | 77 |
| CS(=O)(=O)c1ccc(/C(=C\c2ccc(O)c(O)c2)C(=O)O)cc1 | 27.2% | 46.5% | – | 33.1 | – |
| CS(=O)(=O)c1ccc(/C(=C\c2cccc(Br)c2)C(=O)O)cc1 | 58.3% | 34.8% | – | 13.6 | 74.3 |
| CSc1ccc(/C=C(/C(=O)O)c2cccc(Cl)c2)cc1 | 78.3% | 81.7% | 19.1 | 17 | 20.8 |
| CCc1ccc(/C=C(/C(=O)O)c2ccc(S(C)(=O)=O)cc2)cc1 | inactive | inactive | – | 13.6 | – |
| CC(=O)O[C@]1(C(C)=O)CC[C@H]2[C@@H]3C[C@H](C)C4=CC(=O)CC[C@]4(C)[C@H]3CC[C@@]21C [MEDROXYPROGESTERONE ACETATE] | – | – | 1.8 | 0.3 | 4.1 |
| CSc1ccc(/C=C(/C(=O)O)c2ccc(S(C)(=O)=O)cc2)cc1 | 14.4% | 43.8% | – | 5.8 | – |
| CS(=O)(=O)c1ccc(/C=C(/C(=O)O)c2ccc(Cl)cc2)cc1 | 63.4% | 89.6% | 15.7 | 86.6 | 26.9 |
| O=C(O)/C(=C/c1ccccc1)c1ccccc1 | 47.5% | 90.1% | 7.9 | – | – |
| CS(=O)(=O)c1ccc(/C(=C\c2ccc(F)cc2)C(=O)O)cc1 | 9.2% | 21% | – | 43.1 | – |
| COc1ccc(/C=C(/C(=O)O)c2cc(OC)c(OC)c(OC)c2)cc1F | 9.9% | -5.2% | – | – | – |
| CS(=O)(=O)c1ccc(/C(=C\c2ccc(Br)cc2)C(=O)O)cc1 | 19.2% | 28.7% | – | 4.9 | – |
| CS(=O)(=O)c1ccc(/C=C(/C(=O)O)c2ccc3c(c2)OCO3)cc1 | 24.2% | 45.2% | – | – | – |
| CS(=O)(=O)c1ccc(/C(=C\c2ccc(O)cc2)C(=O)O)cc1 | inactive | inactive | – | – | – |
| CS(=O)(=O)c1ccc(/C=C(/C(=O)O)c2ccc(S(C)(=O)=O)cc2)cc1 | inactive | inactive | – | 51 | – |

More lines, now with the values ahead:

| inhibition [1] | inhibition [2] | IC50 [3] [µM] | IC50 [4] [µM] | IC50 [5] [µM] | SMILES |
| --- | --- | --- | --- | --- | --- |
| 15.9% | 9.6% | – | – | – | COc1cc(/C(=C\c2ccc3ccccc3c2)C(=O)O)cc(OC)c1OC |
| 59.1% | 87% | 12.3 | 30.2 | 41.2 | CSc1ccc(/C=C(/C(=O)O)c2ccccc2)cc1 |
| 10.6% | 5.9% | – | – | – | CC(=O)NS(=O)(=O)c1ccc(/C=C(/C(=O)O)c2ccc(S(C)(=O)=O)cc2)cc1 |
| 43% | 44.5% | – | 16.8 | – | CS(=O)(=O)c1ccc(/C(=C\c2cccc(Cl)c2)C(=O)O)cc1 |
| 77.8% | 29.4% | – | 128 | 24.2 | COc1ccc(/C=C(/C(=O)O)c2cccc3ccccc23)cc1OC |
| inactive | inactive | – | – | – | CS(=O)(=O)c1ccc(/C(=C\c2cccc(O)c2)C(=O)O)cc1 |
| 57.4% | 64.7% | – | – | – | CSc1ccc(-c2ccc(/C=C(/C(=O)O)c3ccc(S(C)(=O)=O)cc3)cc2)cc1 |
| 66.4% | 75.9% | 19.3 | 76.7 | 23.1 | CS(=O)(=O)c1ccc(/C=C(/C(=O)O)c2cccc(Cl)c2)cc1 |
| 39.6% | 9.7% | – | 38.7 | – | COc1ccc(/C=C(/C(=O)O)c2ccc3ccccc3c2)cc1OC |
| 27% | 15.4% | – | 38.9 | – | CS(=O)(=O)c1ccc(/C(=C\c2cccc(F)c2)C(=O)O)cc1 |
| 27% | 40% | – | – | – | COc1cc(/C(=C\c2cccc(OC(C)=O)c2)C(=O)O)cc(OC)c1OC |
| 69.7% | 86.1% | 23.3 | – | 44.6 | CS(=O)(=O)c1ccc(/C=C(/C(=O)O)c2ccc(F)cc2)cc1 |
| 4.3% | 15.1% | – | – | – | COc1ccc(/C=C(/C(=O)O)c2cc(OC)c(OC)c(OC)c2)cc1 |
| 3.2% | 8% | – | – | – | COc1ccc(/C=C(/C(=O)O)c2cc(OC)c(OC)c(OC)c2)cc1OC(C)=O |
| 20.6% | 14.4% | – | 121 | – | COc1ccc(/C=C(/C(=O)O)c2cc(OC)c(OC)c(OC)c2)cc1O |
| 24.3% | 34.7% | – | 10.8 | – | CS(=O)(=O)c1ccc(/C(=C\c2ccc(Cl)cc2)C(=O)O)cc1 |
